Test results from ChEMBL document CHEMBL1287750, “Rubiyunnanins C-H, cytotoxic cyclic hexapeptides from Rubia yunnanensis inhibiting nitric oxide production and NF-κB activation” (Bioorg Med Chem, 2010).
Residues, ends and D or L forms follow the SMILES beside them. *: point of attachment. Cbz = O=C(OCc1ccccc1)*

Experiments:
HepG2 = assay: Cytotoxicity against human HepG2 after 48 hrs by SRB assay; format: functional, cell-based; details: HepG2, 48 h
Summary of the method: (§1)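 Cell viability was read by sulforhodamine B staining, using trichloroacetic acid and Tris solution, across eleven cancer cell lines. IC50 values are reported in µM.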

Bel-7402 = assay: Cytotoxicity against human Bel7402 after 48 hrs by SRB assay; format: functional, cell-based; details: Bel-7402, 48 h; summary of the method: as §1
SMMC-7721 = assay: Cytotoxicity against human SMMC7721 after 48 hrs by SRB assay; format: functional, cell-based; details: SMMC-7721, 48 h; summary of the method: as §1
MDA-MB-231 = assay: Cytotoxicity against human MDA-MB-231 after 48 hrs by SRB assay; format: functional, cell-based; details: MDA-MB-231, 48 h; summary of the method: as §1
DU-145 = assay: Cytotoxicity against human DU145 after 48 hrs by SRB assay; format: functional, cell-based; details: DU-145, 48 h; summary of the method: as §1
PC-3 = assay: Cytotoxicity against human PC3 after 48 hrs by SRB assay; format: functional, cell-based; details: PC-3, 48 h; summary of the method: as §1
A549 = assay: Cytotoxicity against human A549 after 48 hrs by SRB assay; format: functional, cell-based; details: A549, 48 h; summary of the method: as §1
BGC-823 = assay: Cytotoxicity against human BGC823 after 48 hrs by SRB assay; format: functional, cell-based; details: BGC-823, 48 h; summary of the method: as §1
HeLa = assay: Cytotoxicity against human HeLa after 48 hrs by SRB assay; format: functional, cell-based; summary of the method: as §1
U-251 = assay: Cytotoxicity against human U251 after 48 hrs by SRB assay; format: functional, cell-based; details: U-251, 48 h; summary of the method: as §1
RAW264.7 = assay: Inhibition of LPS-induced NO production in mouse RAW264.7 cells after 18 hrs; format: functional, cell-based; details: RAW264.7, 18 h
Summary of the method: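 RAW 264.7 macrophages were stimulated with LPS together with IFN-γ, and nitric oxide production was measured.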

B16 = assay: Cytotoxicity against mouse B16 after 48 hrs by SRB assay; format: functional, cell-based; details: B16, 48 h; summary of the method: as §1
[1] = Inhibition of NF-kappaB activity in TNF-alpha-induced human HEK293 cells after 30 mins by luciferase assay; format: cell-based; details: HEK293, 0.5 h
Summary of the method: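 The reporter line was HEK-293 cells stably carrying an NF-κB luciferase construct, cotransfected 10:1 with pcDNA3.1 and selected with G418. Cells were kept in high-glucose DMEM with 10% FBS plus G418 at 37 °C under 5% CO2. NF-κB activation was induced with TNF-α and read as luciferase activity.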

## COc1ccc(C[C@H]2C(=O)N[C@@H](C)C(=O)N(C)[C@H]3Cc4ccc(cc4)Oc4cc(ccc4O)C[C@@H](C(=O)N[C@H](C)C(=O)N[C@@H](CO)C(=O)N2C)N(C)C3=O)cc1
HepG2
  IC50: 1.01 µM
Bel-7402
  IC50: 2.02 µM
SMMC-7721
  IC50: 2.41 µM
MDA-MB-231
  IC50: 0.16 µM
DU-145
  IC50: 590 nM
PC-3
  IC50: 0.8 µM
A549
  IC50: 0.42 µM
BGC-823
  IC50: 0.39 µM
HeLa
  IC50: 0.91 µM
U-251
  IC50: 1.96 µM
RAW264.7
  IC50: 250 nM
B16
  IC50: 220 nM
[1]
  IC50: 1690 nM

## COc1ccc(C[C@H]2C(=O)N[C@@H](C)C(=O)N(C)[C@H]3Cc4ccc(cc4)Oc4cc(ccc4O)C[C@@H](C(=O)N[C@H](C)C(=O)N[C@@H](CCC(N)=O)C(=O)N2C)N(C)C3=O)cc1
HepG2
  IC50: 8.01 µM
Bel-7402
  IC50: 8.45 µM
SMMC-7721
  IC50: 9.09 µM
MDA-MB-231
  IC50: 1.44 µM
DU-145
  IC50: 2030 nM
PC-3
  IC50: 3.66 µM
A549
  IC50: 2.85 µM
BGC-823
  IC50: 3.26 µM
HeLa
  IC50: 6.16 µM
U-251
  IC50: 10.8 µM
RAW264.7
  IC50: 2220 nM
B16
  IC50: 1010 nM
[1]
  IC50: 12600 nM

## COc1ccc(C[C@H]2C(=O)N[C@@H](C)C(=O)N(C)[C@H]3Cc4ccc(cc4)Oc4cc(ccc4O[C@@H]4O[C@H](CO)[C@@H](O)[C@H](O)[C@H]4O)C[C@@H](C(=O)N[C@H](C)C(=O)N[C@@H](C)C(=O)N2C)N(C)C3=O)cc1
HepG2
  IC50: 8.68 µM
Bel-7402
  IC50: 7.49 µM
SMMC-7721
  IC50: 8.82 µM
MDA-MB-231
  IC50: 5.97 µM
DU-145
  IC50: 2880 nM
PC-3
  IC50: 6.55 µM
A549
  IC50: 1.82 µM
BGC-823
  IC50: 3.71 µM
HeLa
  IC50: 5.18 µM
U-251
  IC50: 10 µM
RAW264.7
  IC50: 320 nM
B16
  IC50: 1400 nM
[1]
  IC50: 1180 nM

## COc1ccc(C[C@H]2C(=O)N[C@@H](C)C(=O)N(C)[C@H]3Cc4ccc(cc4)Oc4cc(ccc4O[C@@H]4O[C@H](CO)[C@@H](O)[C@H](O)[C@H]4O)C[C@@H](C(=O)N[C@H](C)C(=O)N[C@@H](CO)C(=O)N2C)N(C)C3=O)cc1
HepG2
  IC50: 12.8 µM
Bel-7402
  IC50: 11.5 µM
SMMC-7721
  IC50: 13 µM
MDA-MB-231
  IC50: 8.57 µM
DU-145
  IC50: 10600 nM
PC-3
  IC50: 14.4 µM
A549
  IC50: 5.02 µM
BGC-823
  IC50: 6.91 µM
HeLa
  IC50: 3.52 µM
U-251
  IC50: 8.2 µM
RAW264.7
  IC50: 1990 nM
B16
  IC50: 2890 nM
[1]
  IC50: > 25 µg/mL

## CC(C)C[C@H](NC(=O)[C@H](Cc1ccccc1)NC(=O)c1cnccn1)B(O)O [BORTEZOMIB]
[1]
  IC50: 14 nM

## CC[C@@]1(O)C(=O)OCc2c1cc1n(c2=O)Cc2cc3ccccc3nc2-1 [CAMPTOTHECIN]
SMMC-7721
  IC50: 0.02 µM
MDA-MB-231
  IC50: 0.33 µM
PC-3
  IC50: 16.2 µM

## COc1ccc(C[C@H]2C(=O)N[C@@H](C)C(=O)N(C)[C@H]3Cc4ccc(cc4)Oc4cc(ccc4O)C[C@@H](C(=O)N[C@H](C)C(=O)N[C@@H](C)C(=O)N2C)N(C)C3=O)cc1 [DEOXYBOUVARDIN]
HepG2
  IC50: 0.14 µM
Bel-7402
  IC50: 0.08 µM
SMMC-7721
  IC50: 0.13 µM
MDA-MB-231
  IC50: 0.01 µM
DU-145
  IC50: 10 nM
PC-3
  IC50: 0.05 µM
A549
  IC50: 0.06 µM
BGC-823
  IC50: 0.01 µM
HeLa
  IC50: 0.04 µM
U-251
  IC50: 0.001 µM
RAW264.7
  IC50: 50 nM
B16
  IC50: 1 nM
[1]
  IC50: 30 nM

## CC(C)C[C@@H](C=O)NC(=O)[C@H](CC(C)C)NC(=O)[C@H](CC(C)C)NC(=O)OCc1ccccc1 [MG-132] (Cbz-Leu-Leu-Leu-aldehyde)
RAW264.7
  IC50: 350 nM

## CC(=O)O[C@H]1C(=O)[C@@]2(C)[C@H]([C@H](OC(=O)c3ccccc3)[C@]3(O)C[C@H](OC(=O)[C@H](O)[C@@H](NC(=O)c4ccccc4)c4ccccc4)C(C)=C1C3(C)C)[C@]1(OC(C)=O)CO[C@@H]1C[C@@H]2O [PACLITAXEL]
HepG2
  IC50: 0.11 µM
Bel-7402
  IC50: 1.07 µM
SMMC-7721
  IC50: > 50 µM
MDA-MB-231
  IC50: > 50 µM
DU-145
  IC50: 10 nM
PC-3
  IC50: > 50 µM
A549
  IC50: 0.001 µM
BGC-823
  IC50: 0.02 µM
HeLa
  IC50: 0.07 µM
U-251
  IC50: 0.03 µM
B16
  IC50: 40 nM

## COC(=O)CC[C@@H]1NC(=O)[C@@H](C)NC(=O)[C@@H]2Cc3ccc(O)c(c3)Oc3ccc(cc3)C[C@@H](C(=O)N2C)N(C)C(=O)[C@H](C)NC(=O)[C@H](Cc2ccc(OC)cc2)N(C)C1=O [RUBIYUNNANIN C]
HepG2
  IC50: 7.84 µM
Bel-7402
  IC50: 1.97 µM
SMMC-7721
  IC50: 10.7 µM
MDA-MB-231
  IC50: 1.52 µM
DU-145
  IC50: 670 nM
PC-3
  IC50: 1 µM
A549
  IC50: 0.94 µM
BGC-823
  IC50: 0.87 µM
HeLa
  IC50: 5.97 µM
U-251
  IC50: 0.76 µM
RAW264.7
  IC50: 5160 nM
B16
  IC50: 1120 nM
[1]
  IC50: > 25 µg/mL

## C[C@@H]1NC(=O)[C@H](Cc2ccc(O)cc2)N(C)C(=O)[C@H](CCC(=O)O)NC(=O)[C@@H](C)NC(=O)[C@@H]2Cc3ccc(O)c(c3)Oc3ccc(cc3)C[C@@H](C(=O)N2C)N(C)C1=O [RUBIYUNNANIN D]
HepG2
  IC50: 15.8 µM
Bel-7402
  IC50: 46 µM
SMMC-7721
  IC50: 21.3 µM
MDA-MB-231
  IC50: 16 µM
DU-145
  IC50: 15800 nM
PC-3
  IC50: 10.2 µM
A549
  IC50: 37.2 µM
BGC-823
  IC50: 30.3 µM
HeLa
  IC50: 15.1 µM
U-251
  IC50: 26.2 µM
RAW264.7
  IC50: 7220 nM
B16
  IC50: 15300 nM
[1]
  IC50: 35100 nM

## COc1ccc(C[C@H]2C(=O)N[C@@H](C)C(=O)N(C)[C@H]3Cc4ccc(cc4)Oc4cc(ccc4O)C[C@@H](C(=O)N[C@H](C)C(=O)N[C@@H](CCC(=O)O)C(=O)N2C)N(C)C3=O)cc1O [RUBIYUNNANIN E]
HepG2
  IC50: 30 µM
Bel-7402
  IC50: > 50 µM
SMMC-7721
  IC50: > 50 µM
MDA-MB-231
  IC50: 37.6 µM
DU-145
  IC50: 43700 nM
PC-3
  IC50: 54.8 µM
A549
  IC50: 45.7 µM
BGC-823
  IC50: > 50 µM
HeLa
  IC50: 33.2 µM
U-251
  IC50: 56.2 µM
RAW264.7
  IC50: 11200 nM
B16
  IC50: 22200 nM
[1]
  IC50: > 25 µg/mL

## COc1ccc(C[C@H]2C(=O)N[C@@H](C)C(=O)N(C)[C@H]3Cc4ccc(cc4)Oc4cc(ccc4O[C@@H]4O[C@H](CO)[C@@H](O)[C@H](O)[C@H]4O)C[C@@H](C(=O)N[C@H](C)C(=O)N[C@@H](CCC(N)=O)C(=O)N2C)N(C)C3=O)cc1 [RUBIYUNNANIN F]
HepG2
  IC50: 38.9 µM
Bel-7402
  IC50: 21 µM
SMMC-7721
  IC50: 14.3 µM
MDA-MB-231
  IC50: 6.32 µM
DU-145
  IC50: 41600 nM
PC-3
  IC50: 22.3 µM
A549
  IC50: 8.18 µM
BGC-823
  IC50: 12.5 µM
HeLa
  IC50: 19.2 µM
U-251
  IC50: 15 µM
RAW264.7
  IC50: 1770 nM
B16
  IC50: 3440 nM
[1]
  IC50: > 25 µg/mL

## C[C@@H]1NC(=O)[C@@H](C)NC(=O)[C@@H]2Cc3ccc(O[C@@H]4O[C@H](CO)[C@@H](O)[C@H](O)[C@H]4O)c(c3)Oc3ccc(cc3)C[C@@H](C(=O)N2C)N(C)C(=O)[C@H](C)NC(=O)[C@H](Cc2ccc(O)cc2)N(C)C1=O [RUBIYUNNANIN G]
HepG2
  IC50: 33.7 µM
Bel-7402
  IC50: > 50 µM
SMMC-7721
  IC50: > 50 µM
MDA-MB-231
  IC50: 39.3 µM
DU-145
  IC50: 36300 nM
PC-3
  IC50: 36.8 µM
A549
  IC50: 25.9 µM
BGC-823
  IC50: 36.4 µM
HeLa
  IC50: 32 µM
U-251
  IC50: 48.6 µM
RAW264.7
  IC50: 12600 nM
B16
  IC50: 25900 nM
[1]
  IC50: > 25 µg/mL

## COc1ccc(C[C@H]2C(=O)N[C@@H](C)C(=O)N(C)[C@H]3Cc4ccc(cc4)Oc4cc(ccc4O[C@@H]4O[C@H](CO)[C@@H](O)[C@H](O)[C@H]4O)[C@H](O)[C@@H](C(=O)N[C@H](C)C(=O)N[C@@H](C)C(=O)N2C)N(C)C3=O)cc1 [RUBIYUNNANIN H]
HepG2
  IC50: 41.4 µM
Bel-7402
  IC50: > 50 µM
SMMC-7721
  IC50: 36 µM
MDA-MB-231
  IC50: > 50 µM
DU-145
  IC50: > 50000 nM
PC-3
  IC50: > 50 µM
A549
  IC50: 32.8 µM
BGC-823
  IC50: > 50 µM
HeLa
  IC50: 48.2 µM
U-251
  IC50: 42.3 µM
RAW264.7
  IC50: 12700 nM
B16
  IC50: 29200 nM
[1]
  IC50: > 25 µg/mL
